Test results published in ChEMBL document CHEMBL1145788, “Synthesis of ethyl 5-phenyl-6-oxa-1-azabicyclo[3.1.0]hexane-2-carboxylate derivatives and evaluation of their antimalarial activities” (J Med Chem, 2003).
≈ marks a conversion by molar mass, not a printed value. Calls of active or inactive are those of the source. The calls are words filed in the database; no cut-off is given here.

How the values were obtained:
[1] = tested on: Mycobacterium tuberculosis; test: Growth inhibitory activity against Mycobacterium tuberculosis H37R; assay type: functional
How it was run: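 M. tuberculosis H37Ra growth inhibition measured by microplate Alamar Blue assay (MABA); read-out as MIC; isoniazid and kanamycin sulfate run as reference drugs.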

Plasmodium falciparum [2] = test: In vitro antimalarial activity against multidrug-resistant Plasmodium falciparum K1; Not active; assay type: functional, organism-based
How it was run: (§1)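 Cultured P. falciparum K1 (multidrug-resistant) tested by microculture radioisotope technique (Desjardins); growth measured as [3H]hypoxanthine uptake; EC50 taken as the concentration giving 50% reduction in parasite growth; chloroquine diphosphate and artemisinin as standards.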

Vero = test: Cytotoxicity against african green monkey kidney fibroblast (vero cell) at a concentration less than 50 ug/mL; Inactive; assay type: functional, cell-based; settings: Chlorocebus sabaeus
Plasmodium falciparum [3] = test: In vitro antimalarial activity against multidrug-resistant Plasmodium falciparum K1; assay type: functional, organism-based; how it was run: as §1
[4] = Cytotoxicity against african green monkey kidney fibroblast (vero cell); assay type: functional, cell-based; settings: Chlorocebus sabaeus
How it was run: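 Vero (African green monkey kidney fibroblast) cytotoxicity run by the colorimetric method of Skehan and co-workers.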

Row | Compound | MIC [1] [µg/mL] | IA (Plasmodium falciparum [2]) | IA (Vero) | EC50 (Plasmodium falciparum [3]) [µg/mL] | IC50 [4] [µg/mL]
1 | CCCC[C@@]1(C(=O)OCC)CC[C@@]2(c3ccccc3)O[N@@]12 | 100 (≈ 346 µM) | inactive | inactive | – | –
2 | C=CCCC[C@]1(C(=O)OCC)CC[C@@]2(c3ccccc3)O[N@@]12 | – | – | – | 13.9 (≈ 46.1 µM) | –
3 | CCOC(=O)[C@]1(C2C[C@H]2C(=O)OC)CC[C@@]2(c3ccccc3)O[N@]21 (stereo partly specified) | 200 (≈ 604 µM) | inactive | – | – | > 50
4 | NNC(=O)c1ccncc1 [ISONIAZID] | 0.05 (≈ 0.365 µM) | – | – | – | –
5 | CCOC(=O)[C@@]1(C2C[C@H]2C(=O)OC)CC[C@@]2(c3ccccc3)O[N@]21 (stereo partly specified) | 100 (≈ 302 µM) | – | – | 15.9 (≈ 48 µM) | 43.4 (≈ 131 µM)
6 | CCOC(=O)[C@@]1(CCCc2ccccc2)CC[C@@]2(c3ccccc3)O[N@@]12 | 200 (≈ 569 µM) | – | inactive | 2.9 (≈ 8.25 µM) | –
7 | CCC[C@]1(C(=O)OCC)CC[C@@]2(c3ccccc3)O[N@@]12 | 100 (≈ 363 µM) | – | – | 21.7 (≈ 78.8 µM) | 28.9 (≈ 105 µM)
8 | CCOC(=O)[C@]1(C)CC[C@@]2(c3ccccc3)O[N@@]12 | 200 (≈ 809 µM) | – | – | – | > 50
9 | CCOC(=O)[C@]1(CCC2OCCO2)CC[C@@]2(c3ccccc3)O[N@@]12 | – | inactive | – | – | > 50
10 | CCCCC[C@]1(C(=O)OCC)CC[C@@]2(c3ccccc3)O[N@@]12 | 100 (≈ 330 µM) | – | inactive | 3.1 (≈ 10.2 µM) | –
11 | CCCC[C@]1(C(=O)OCC)CC[C@@]2(c3ccccc3)O[N@@]12 | 100 (≈ 346 µM) | – | inactive | 2.4 (≈ 8.29 µM) | –
12 | CCOC(=O)[C@@]1(CCC=C(C)C)CC[C@@]2(c3ccccc3)O[N@@]12 | – | – | – | 21.9 (≈ 69.4 µM) | –
13 | CCCCC[C@@]1(C(=O)OCC)CC[C@@]2(c3ccccc3)O[N@@]12 | 100 (≈ 330 µM) | inactive | – | – | > 50
14 | Cc1c2ccncc2c(C)c2c1[nH]c1ccccc12 [ELLIPTECINE] | – | – | – | – | 1 (≈ 4.06 µM)
15 | CCOC(=O)[C@@]1(CCC2OCCO2)CC[C@@]2(c3ccccc3)O[N@@]12 | 200 (≈ 600 µM) | – | – | 14.7 (≈ 44.1 µM) | > 50
16 | CCOC(=O)[C@]1(CCCc2ccccc2)CC[C@@]2(c3ccccc3)O[N@@]12 | 25 (≈ 71.1 µM) | inactive | – | – | > 50
17 | C[C@@H]1CC[C@H]2[C@@H](C)C(=O)O[C@@H]3O[C@@]4(C)CC[C@@H]1[C@]32OO4 [ARTEMISININ] | – | – | – | 0.0011 (≈ 0.0039 µM) | –
18 | CCOC(=O)[C@@]1(C)CC[C@@]2(c3ccccc3)O[N@]21 | 200 (≈ 809 µM) | – | – | 4.6 (≈ 18.6 µM) | > 50
19 | CCN(CC)CCCC(C)Nc1ccnc2cc(Cl)ccc12.O=P(O)(O)O.O=P(O)(O)O (stereo unspecified) [CHLOROQUINE PHOSPHATE] | – | – | – | 0.16 | –
20 | C=CCC[C@]1(C(=O)OCC)CC[C@@]2(c3ccccc3)O[N@@]12 | – | – | – | 44.2 (≈ 154 µM) | –
21 | CCC[C@@]1(C(=O)OCC)CC[C@@]2(c3ccccc3)O[N@@]12 | 100 (≈ 363 µM) | – | – | – | > 50
